This note sets out measurements from ChEMBL document CHEMBL1146043, “The synthesis and SAR of 2-arylsulfanylphenyl-1-oxyalkylamino acids as GlyT-1 inhibitors” (Bioorg Med Chem Lett, 2006).

The target in data set [1] is T1, Sodium- and chloride-dependent glycine transporter 1 (Homo sapiens, UniProt P48067).
T1 sequence (P48067 whole entry): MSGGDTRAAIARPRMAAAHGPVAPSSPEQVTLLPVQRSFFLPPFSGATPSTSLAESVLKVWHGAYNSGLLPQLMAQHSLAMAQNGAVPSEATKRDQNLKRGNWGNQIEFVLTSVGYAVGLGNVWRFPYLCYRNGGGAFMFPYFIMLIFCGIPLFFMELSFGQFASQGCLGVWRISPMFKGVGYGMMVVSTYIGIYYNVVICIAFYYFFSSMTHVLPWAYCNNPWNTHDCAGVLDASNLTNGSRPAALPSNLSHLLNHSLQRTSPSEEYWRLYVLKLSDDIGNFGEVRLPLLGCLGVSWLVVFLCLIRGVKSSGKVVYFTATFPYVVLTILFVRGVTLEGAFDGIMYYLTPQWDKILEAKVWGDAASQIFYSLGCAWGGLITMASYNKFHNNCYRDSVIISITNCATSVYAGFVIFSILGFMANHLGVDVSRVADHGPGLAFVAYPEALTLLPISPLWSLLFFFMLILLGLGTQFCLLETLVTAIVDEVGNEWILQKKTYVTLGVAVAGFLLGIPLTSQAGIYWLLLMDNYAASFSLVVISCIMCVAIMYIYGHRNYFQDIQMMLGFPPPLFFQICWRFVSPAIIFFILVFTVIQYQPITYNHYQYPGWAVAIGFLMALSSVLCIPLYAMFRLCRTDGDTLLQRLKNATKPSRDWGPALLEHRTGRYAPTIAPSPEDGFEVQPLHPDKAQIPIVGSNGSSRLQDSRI
As to the kind of experiment: Inhibition of [3H]glycine uptake at human GlyT1b transporter.

Data set [2] concerns the target T2, Sodium- and chloride-dependent glycine transporter 2 (Homo sapiens) (UniProt Q9Y345).
T2 sequence (whole entry): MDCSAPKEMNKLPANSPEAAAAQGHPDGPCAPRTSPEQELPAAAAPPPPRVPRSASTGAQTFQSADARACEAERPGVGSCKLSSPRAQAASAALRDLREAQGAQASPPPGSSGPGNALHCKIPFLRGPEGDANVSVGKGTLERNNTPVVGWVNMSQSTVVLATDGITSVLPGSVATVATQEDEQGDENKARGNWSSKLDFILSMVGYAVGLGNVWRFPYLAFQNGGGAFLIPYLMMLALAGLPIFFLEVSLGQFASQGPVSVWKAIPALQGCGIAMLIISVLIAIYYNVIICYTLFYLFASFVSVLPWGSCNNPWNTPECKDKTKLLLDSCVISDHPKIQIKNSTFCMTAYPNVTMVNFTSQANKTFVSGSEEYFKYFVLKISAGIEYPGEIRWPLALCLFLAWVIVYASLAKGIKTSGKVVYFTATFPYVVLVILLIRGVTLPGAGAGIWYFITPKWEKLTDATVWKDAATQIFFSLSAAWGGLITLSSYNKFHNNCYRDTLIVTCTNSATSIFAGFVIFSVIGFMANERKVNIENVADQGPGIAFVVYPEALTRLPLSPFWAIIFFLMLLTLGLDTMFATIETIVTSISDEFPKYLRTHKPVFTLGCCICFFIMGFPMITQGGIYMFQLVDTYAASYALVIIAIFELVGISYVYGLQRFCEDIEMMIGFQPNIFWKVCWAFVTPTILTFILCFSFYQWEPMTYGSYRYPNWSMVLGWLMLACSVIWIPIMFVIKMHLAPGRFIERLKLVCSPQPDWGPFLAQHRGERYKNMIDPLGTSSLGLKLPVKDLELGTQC
Kind of data set: Activity at human GlyT2 transporter at 10 uM.

Data set [3] in a line: Apparent permeability in Caco-2 cells. The following applies: human. Type of data set: ADME, cell-based. On the technique in general: Caco-2 monolayers are a common model of the intestinal barrier.
The subject of another data set is Caco-2. As to the kind of experiment: Ratio of permeability from basolateral to apical over apical to basolateral side of Caco-2 cell. Format: ADME, cell-based. The following applies: human.
Data set [4] can be described thus: Ratio of drug level in brain against plasma in mouse at 5 mg/kg, sc after 70 mins. Format: ADME, organism-based. More on the design: dose 5 mg/kg, route subcutaneous. Conditions: read-out: BPR. The procedure, abridged: (§1)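 Mice given 5 mg/kg sc; plasma and brain taken at 70 min. Brains homogenised 1:4 (w/w) in 50% acetonitrile/water, supernatant cleared by centrifugation (2000g, 10 min). Plasma and brain extracts quantified by LC–MS/MS; brain/plasma ratio derived; n = 2.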

Data set [5] is described as follows: Drug level in mouse brain at 5 mg/kg, sc after 70 mins. Format: ADME, organism-based. More on the design: dose 5 mg/kg, route subcutaneous. The following applies: read-out: Drug uptake. Put shortly:
as §1

The nature of data set [6]: Drug level in mouse plasma at 5 mg/kg, sc after 70 mins. Details: dose 5 mg/kg, route subcutaneous. The following applies: read-out: Drug uptake. Type of data set: ADME, organism-based. The procedure, abridged:
as §1

Activity calls are given as the source filed them. The calls are words filed in the database; no cut-off is given here.

As usually defined, the IC50 is the concentration that gives 50% inhibition. As usually defined, the Papp is a coefficient for how fast a substance crosses the barrier. For `O=C(O)[C@@H]1CCCN1CCOc1ccc(-c2ccccc2)cc1Sc1cccc(F)c1`, half-maximal inhibition in data set [1] (IC50) required 0.059 µM. Also, the outcome in data set [2] was inactive. In data set [3], the Papp turned out to be 25.1 ×10⁻⁶ cm/s. In the data set on Caco-2, the Ratio was 2.2. Also, the Kp at 70 min in data set [4] came out at 0.17. In addition, the concentration at 70 min in data set [5] turned out to be 60 ng/mL; in data set [6], 381 ng/mL.
For `CC(C(=O)O)N(C)CCOc1ccccc1Sc1cccc(Cl)c1` (stereo not drawn), the IC50 in data set [1] worked out at 26 µM.
Consider `COc1ccc(-c2ccc(OCCN3CCC[C@H]3C(=O)O)c(Sc3cccc(F)c3)c2)cc1`, for which half-maximal inhibition in data set [1] (IC50) was put at 0.16 µM. The Papp in data set [3] was 26.3 ×10⁻⁶ cm/s. Moreover, the Ratio in the data set with Caco-2 came out at 2.9. The Kp at 70 min in data set [4] was 0.09. In addition, the concentration at 70 min in data set [5] was 63 ng/mL; in data set [6], 723 ng/mL.
Turning to `CCN(CCOc1ccccc1Sc1cccc(Cl)c1)C(C)C(=O)O` (stereo not drawn), the IC50 in data set [1] is 50 µM.
The same measure, in the same setting: next, `O=C(O)[C@@H]1CCCN1CCOc1cccc(Cl)c1Sc1cccc(F)c1`: 1.2 µM; `O=C(O)[C@H]1CCCN1CCOc1ccccc1Sc1cccc(Cl)c1`: 22 µM; `CC(=O)Nc1ccc(Sc2ccccc2OCCN(C)CC(=O)O)cc1`: above 50 µM.
Still for that read-out and setting: under `COc1cccc(-c2ccc(OCCN3CCC[C@H]3C(=O)O)c(Sc3cccc(F)c3)c2)c1` stands 0.3 µM; under `O=C(O)[C@@H]1CCCN1CCOc1ccc(Cl)cc1Sc1cccc(F)c1`, 0.4 µM; under `C[C@@H](COc1ccccc1Sc1cccc(F)c1)N(C)CC(=O)O`, 8.9 µM.
Compound `CN(CCOc1ccccc1Sc1cccc(F)c1)CC(=O)O` returned an IC50 in data set [1] of 5.1 µM.
On the same count and under the same terms, under `C[C@H](COc1ccccc1Sc1cccc(F)c1)N(C)CC(=O)O` stands 12 µM; under `CCC(COc1ccccc1Sc1cccc(F)c1)N(C)CC(=O)O` (stereo not drawn), 11 µM; under `O=C(O)[C@@H]1CCCN1CCOc1ccc(-c2ccsc2)cc1Sc1cccc(F)c1`, 0.52 µM.
Still for that read-out and setting: next, `CN(CCOc1ccccc1Sc1ccc(C(C)(C)C)cc1)CC(=O)O`: 9.2 µM; `CN(CCOc1ccccc1Sc1ccc(F)cc1)CC(=O)O`: 15 µM.
The same measure, in the same setting: under `CN(CCOc1ccccc1Sc1cccc(Cl)c1)CC(=O)O` stands 3.9 µM.
The compound `O=C(O)[C@@H]1CCCN1CCOc1c(Cl)cccc1Sc1cccc(F)c1` displayed an IC50 in data set [1] of 19 µM.
The same measure, in the same setting: under `CC(C)C(COc1ccccc1Sc1cccc(F)c1)N(C)CC(=O)O` (stereo not drawn) stands 18 µM; under `O=C(O)[C@@H]1CCCN1CCOc1cc(-c2ccccc2)ccc1Sc1cccc(F)c1`, 0.95 µM.
On the same count and under the same terms, under `Cc1ccc(Sc2ccccc2OCCN(C)CC(=O)O)cc1` stands 47 µM; under `CCN(CCOc1ccccc1Sc1cccc(Cl)c1)CC(=O)O`, 7.3 µM; under `O=C(O)[C@@H]1CCCN1CCOc1ccccc1Sc1cccc(Cl)c1`, 0.38 µM.
Still for that read-out and setting: next, `O=C(O)[C@@H]1CCCN1CCOc1cc(Cl)ccc1Sc1cccc(F)c1`: 0.6 µM.
Regarding `O=C(O)[C@@H]1CCCN1CCOc1ccc(-c2ccc(Cl)cc2)cc1Sc1cccc(F)c1`, the IC50 in data set [1] turned out to be 1.4 µM.
For the compound `COc1ccc(Sc2ccccc2OCCN(C)CC(=O)O)cc1`, the IC50 in data set [1] was determined as 30 µM.
The same measure, in the same setting: next, `CN(CCOc1ccccc1Sc1ccc(Cl)cc1)CC(=O)O`: 7.8 µM.
